Consider five compounds from ChEMBL document CHEMBL4138207, “Phenolic Substances from Ocimum Species Enhance Glucose-Stimulated Insulin Secretion and Modulate the Expression of Key Insulin Regulatory Genes in Mice Pancreatic Islets” (J Nat Prod, 2017).

The source made the active and inactive calls. The calls are words filed in the database; no cut-off is given here.

Data set [1] deals with Pancreatic islet. Kind of data set: Upregulation of GCGR mRNA expression in NMRI mouse pancreatic islets at 10^-8 M after 72 hrs by Taqman-based qRT-PCR analysis. The class given is functional, cell-based. In a few lines: (§1)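 Female NMRI mouse islets were exposed 72 h to compound at 10−8 M in RPMI with 11.1 mM glucose. Islets from 2–3 mice (180–200) were pooled for Trizol RNA extraction. Reverse transcription and 14-cycle preamplification preceded TaqMan real-time PCR. Data were normalized to the geometric mean of 18S and Hprt1 by the (1+efficiency)−ΔCT method and expressed as fold versus untreated control. Samples were run in triplicate, each measured in triplicate.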
For orientation: In qPCR the cycle at which signal appears reflects the starting amount.

The nature of data set [2]: Induction of 3.3 mM glucose-stimulated insulin secretion in NMRI mouse pancreatic islets at 10^-8 M pretreated for 72 hrs in presence of 11.1 mM glucose followed by 3.3 mM glucose stimulation after 60 mins by radioimmunoassay. It counts as cell-based. As to conditions: pancreatic islet, 1 h, 0.01 µM. In short, it runs like this: (§2)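 Islets from female NMRI mice were cultured 72 h in RPMI with 11.1 mM glucose and 10% FCS, ± compound at 10−8 M final. They were rinsed and preincubated 30 min in KRB with 3.3 mM glucose and 0.1% BSA. Single islets were then stimulated 60 min at 37 °C with 3.3 or 16.7 mM glucose. Insulin was measured by RIA as fold of the 16.7 mM glucose control; 24 replicates.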

The test system of data set [3] is Pancreatic islet. In words: Upregulation of […] mRNA expression in NMRI mouse pancreatic islets at 10^-8 M after 72 hrs by Taqman-based qRT-PCR analysis. It counts as functional, cell-based. In short, it runs like this: as §1
A short description of data set [4]: Induction of 16.7 mM glucose-stimulated insulin secretion in NMRI mouse pancreatic islets at 10^-6 M after 60 mins by radioimmunoassay relative to 16.7 mM glucose control. The class given is functional, Pancreatic islet. In a few lines: (§3)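 Female NMRI mouse islets, cultured overnight, were preincubated 30 min in KRB with 3.3 mM glucose and 0.1% BSA. Single islets were then incubated 60 min at 37 °C in HEPES-KRB (pH 7.4) with 16.7 mM glucose plus compound at 10−10, 10−8 or 10−6 M, diluted from 10−4 M aqueous stock. Medium insulin was measured by RIA and expressed as fold of the 16.7 mM glucose control; 24 replicates.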

Data set [5] deals with Pancreatic islet. In words: Upregulation of INS1 mRNA expression in NMRI mouse pancreatic islets at 10^-8 M after 72 hrs by Taqman-based qRT-PCR analysis. The class given is functional, cell-based. In a few lines:
as §1

Data set [6] in a line: Induction of 16.7 mM glucose-stimulated insulin secretion in NMRI mouse pancreatic islets at 10^-8 M pretreated for 72 hrs in presence of 11.1 mM glucose followed by 16.7 mM glucose stimulation after 60 mins by radioimmunoassay relative to 16.7 mM glucose control. The class given is functional, Pancreatic islet. In short, it runs like this: as §2
A short description of data set [7]: Induction of 6.6 mM glucose-stimulated insulin secretion in NMRI mouse pancreatic islets at 10^-6 M after 60 mins by radioimmunoassay. Particulars: pancreatic islet, 1 h, 1 µM. It counts as cell-based. In short, it runs like this:
(§4)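 Islets from adult female NMRI mice (22–25 g), collagenase-isolated and cultured overnight in RPMI 1640 (11.1 mM glucose, 10% FCS) at 37 °C. After 30 min preincubation in KRB with 3.3 mM glucose and 0.1% BSA, single islets were incubated 60 min at 37 °C in HEPES-KRB (pH 7.4) at 3.3, 6.6, 11.1 or 16.7 mM glucose ± compound at 10−6 M. Insulin in the medium was measured by RIA, reported in ng/mL; n = 16 per treatment.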

Data set [8] deals with Pancreatic islet. Kind of data set: Upregulation of INS2 mRNA expression in NMRI mouse pancreatic islets at 10^-8 M after 72 hrs by Taqman-based qRT-PCR analysis. It counts as functional, cell-based. In short, it runs like this: as §1
In data set [9] the test system is Pancreatic islet. In words: Induction of 16.7 mM glucose-stimulated insulin secretion in NMRI mouse pancreatic islets at 10^-6 M after 60 mins by radioimmunoassay. The class given is functional, cell-based. In a few lines:
as §4

Data set [10] has as its system Pancreatic islet. In words: Upregulation of INSR mRNA expression in NMRI mouse pancreatic islets at 10^-8 M after 72 hrs by Taqman-based qRT-PCR analysis. It counts as functional, cell-based. In short, it runs like this: as §1
The test system of data set [11] is Pancreatic islet. Kind of data set: Upregulation of PDX1 mRNA expression in NMRI mouse pancreatic islets at 10^-8 M after 72 hrs by Taqman-based qRT-PCR analysis. It counts as functional, cell-based. In a few lines: as §1
Data set [12] is described as follows: Induction of 16.7 mM glucose-stimulated insulin secretion in NMRI mouse pancreatic islets at 10^-8 M after 60 mins by radioimmunoassay relative to 16.7 mM glucose control. The class given is functional, Pancreatic islet. In a few lines:
as §3

In data set [13] the test system is Pancreatic islet. Kind of data set: Upregulation of IRS1 mRNA expression in NMRI mouse pancreatic islets at 10^-8 M after 72 hrs by Taqman-based qRT-PCR analysis. The class given is functional, cell-based. In a few lines:
as §1

Data set [14] is described as follows: Induction of 16.7 mM glucose-stimulated insulin secretion in NMRI mouse pancreatic islets at 10^-10 M after 60 mins by radioimmunoassay relative to 16.7 mM glucose control. The class given is functional, Pancreatic islet. In a few lines: as §3
The nature of data set [15]: Induction of 3.3 mM glucose-stimulated insulin secretion in NMRI mouse pancreatic islets at 10^-6 M after 60 mins by radioimmunoassay. The class given is cell-based. As to conditions: pancreatic islet, 1 h, 1 µM. In a few lines: as §4
Data set [16] has as its system Pancreatic islet. In words: Upregulation of GLUT2 mRNA expression in NMRI mouse pancreatic islets at 10^-8 M after 72 hrs by Taqman-based qRT-PCR analysis. The class given is functional, cell-based. In a few lines: as §1
For data set [17], the system named is Pancreatic islet. In words: (§5) Induction of 11.1 mM glucose-stimulated insulin secretion in NMRI mouse pancreatic islets at 10^-6 M after 60 mins by radioimmunoassay relative to control. The class given is functional. In a few lines: as §4
The nature of data set [18]: as §5. It counts as functional, Pancreatic islet. In a few lines:
as §4

In the case of `O=c1cc(-c2ccc(O)cc2)oc2c([C@@H]3O[C@H](CO)[C@@H](O)[C@H](O)[C@H]3O)c(O)c([C@@H]3O[C@H](CO)[C@@H](O)[C@H](O)[C@H]3O)c(O)c12`, the outcome with Pancreatic islet [1], in the data set with Pancreatic islet [3], in the data set with Pancreatic islet [5], in the data set on Pancreatic islet [8], with Pancreatic islet [11] and in the data set on Pancreatic islet [13] was inactive. In the data set with Pancreatic islet [16], the result was inactive. The Activity result in [2], in data set [7] and in data set [15] was “Non-Toxic” in each case. The “fold change (FC)” value in [4] came out at 2.3; in [6], 2.2; in [12] it was 2.3; in data set [14], 2.5. Further, the outcome with Pancreatic islet [9] and with Pancreatic islet [10] was Active.
As for `O=C(O)/C=C/c1ccc(O)c(O)c1` [CAFFEIC ACID], the result in the data set with Pancreatic islet [1], in the data set on Pancreatic islet [5], with Pancreatic islet [17], in the data set with Pancreatic islet [8], in the data set with Pancreatic islet [10] and in the data set with Pancreatic islet [13] was inactive. In addition, the Activity entry in data set [2], in data set [7] and in [15] was “Non-Toxic” throughout. Further, the outcome with Pancreatic islet [3], in the data set on Pancreatic islet [9], in the data set on Pancreatic islet [11] and in the data set with Pancreatic islet [16] was Active. In addition, the “fold change (FC)” value in data set [4] was 2; in data set [6], 1.5; in data set [12], 1.7.
On to `O=C(/C=C/c1ccc(O)c(O)c1)O[C@@H](C(=O)O)[C@@H](O)C(=O)O` [CAFTARIC ACID], for which the result in the data set on Pancreatic islet [1], in the data set on Pancreatic islet [3], in the data set with Pancreatic islet [11], in the data set on Pancreatic islet [13] and in the data set on Pancreatic islet [16] was inactive. Further, the Activity entry in data set [2], in [7] and in data set [15] was “Non-Toxic” each time. Moreover, the “fold change (FC)” value in data set [4] is recorded as 5.5; in [6] it was 3.2; in [12], 5.1; in data set [14], 2.8. Further, the result in the data set with Pancreatic islet [5], in the data set with Pancreatic islet [8], with Pancreatic islet [9] and in the data set with Pancreatic islet [10] was Active.
On to `O=C(/C=C/c1ccc(O)c(O)c1)O[C@@H](C(=O)O)[C@@H](OC(=O)/C=C/c1ccc(O)c(O)c1)C(=O)O` [CICHORIC ACID], for which the outcome in the data set with Pancreatic islet [1], in the data set with Pancreatic islet [3] and in the data set on Pancreatic islet [16] was inactive. The Activity entry in data set [2], in data set [7] and in data set [15] was “Non-Toxic” throughout. The “fold change (FC)” value in data set [4] was found to be 4.1; in data set [6], 3.5; in data set [12], 1.9; in data set [14], 1.8. For the same compound, the result in the data set on Pancreatic islet [5], in the data set on Pancreatic islet [8], in the data set on Pancreatic islet [9], with Pancreatic islet [10], with Pancreatic islet [11] and in the data set on Pancreatic islet [13] was Active.
For the compound `O=C(/C=C/c1ccc(O)c(O)c1)O[C@H](Cc1ccc(O)c(O)c1)C(=O)O` [ROSMARINIC ACID], the result in the data set with Pancreatic islet [1] and in the data set on Pancreatic islet [3] was inactive. In addition, the Activity entry in data set [2] is listed as “Non-Toxic”; in data set [7], “Non-Toxic”; in data set [18], 68%; in [15], “Non-Toxic”. Also, the “fold change (FC)” value in data set [4] came to 4.9; in [6], 3.4; in data set [12], 2.8; in [14] it was 3.3. Further, the outcome with Pancreatic islet [5], with Pancreatic islet [8], in the data set with Pancreatic islet [9], in the data set on Pancreatic islet [10], in the data set with Pancreatic islet [11] and with Pancreatic islet [13] was Active. Further, the outcome with Pancreatic islet [16] was Active.
